Measurements pooled from the literature.
PLA2G6: 85/88 kDa calcium-independent phospholipase A2 (PLA2G6, Homo sapiens, UniProt O60733)
CSNK1A1: Casein kinase I isoform alpha (CSNK1A1, Homo sapiens, UniProt P48729)
SLC22A12: Solute carrier family 22 member 12 (SLC22A12, Homo sapiens, UniProt Q96S37)
HDAC10: Polyamine deacetylase HDAC10 (HDAC10, Homo sapiens, UniProt Q969S8)
HDAC7: Histone deacetylase 7 (HDAC7, Homo sapiens, UniProt Q8WUI4)

O=C(CCCCCCCCO)C(F)(F)F — IC50 (PLA2G6; enzyme activity, inhibitor): 12.7 µM
c1coc(-c2n[nH]cc2-c2ccnc3ccccc23)c1 — IC50 (CSNK1A1; enzyme activity, inhibitor, ADP detection): 3.4 µM
CCc1oc2cc(F)ccc2c1C(=O)c1cc(Br)c(O)c(Br)c1 — IC50 (SLC22A12; transporter uptake, inhibitor, radiometric; oocytes): 0.018 µM
O=C1CCC(c2ccc(OCC(=O)OCCCCc3cn(CCCCCCN4CCc5c(c6ccccc6n5Cc5ccc(C(=O)NO)cc5)C4)nn3)cc2)C(=O)N1 (centres unmarked) — IC50 (HDAC10; enzyme activity, inhibitor, fluorescence): 0.015 µM
COc1ccc2c(-c3ccncc3)c(-c3ccc(F)cc3)nn2c1 — IC50 (CSNK1A1; enzyme activity, inhibitor, ADP detection): 2.4 µM
O=C1CCC(N2C(=O)c3cccc(NCC(=O)OCCCCc4cn(CCCCCCN5CCc6c(c7ccccc7n6Cc6ccc(C(=O)NO)cc6)C5)nn4)c3C2=O)C(=O)N1 (centres unmarked) — IC50 (HDAC10; enzyme activity, inhibitor, fluorescence): 0.017 µM
Fc1ccc(Cc2[nH]nc(-c3ccccn3)c2-c2ccnc3ccccc23)cc1 — IC50 (CSNK1A1; enzyme activity, inhibitor, ADP detection): 11 µM
O=C(NS(=O)(=O)C1CC1)c1cc2ccccc2n1Cc1ccc(C2CC2)c2ccccc12 — IC50 (SLC22A12; transporter uptake, inhibitor, radiometric): 5.8 µM
Fc1ccc(-c2nn3cc(F)ccc3c2-c2ccncc2)cc1 — IC50 (CSNK1A1; enzyme activity, inhibitor, ADP detection): 2.4 µM
c1ccc(Cc2[nH]nc(-c3ccccn3)c2-c2ccnc3ccccc23)cc1 — IC50 (CSNK1A1; enzyme activity, inhibitor, ADP detection): 3.5 µM
O=C(NS(=O)(=O)c1ccccc1)c1cc2ccccc2n1Cc1ccc(Br)c2ccccc12 — IC50 (SLC22A12; transporter uptake, inhibitor, radiometric): 12 µM
O=C(c1ccc(OCCN2CCCCC2)cc1)c1c(-c2ccc(O)cc2)sc2cc(O)ccc12 — IC50 (Angiotensin-converting enzyme (Mus musculus, UniProt P09470); enzyme activity, inhibitor): 88.6 µM
N#Cc1ccn2nc(-c3ccc(F)cc3)c(-c3ccncc3)c2c1 — IC50 (CSNK1A1; enzyme activity, inhibitor, ADP detection): 0.73 µM
COc1ccc(N(Cc2csc(-c3ccccc3)n2)C(=O)CCCCCC(=O)NO)cc1 — IC50 (HDAC7; enzyme activity, inhibitor): > 10 µM
O=C(COc1ccc(C2CCC(=O)NC2=O)cc1)NCCCCCCN1CCc2c(c3ccccc3n2Cc2ccc(C(=O)NO)cc2)C1 (centres unmarked) — IC50 (HDAC10; enzyme activity, inhibitor, fluorescence): 0.023 µM
c1ccc(-c2n[nH]cc2-c2ccncc2)nc1 — IC50 (CSNK1A1; enzyme activity, inhibitor, ADP detection): 2.9 µM
CC(C)NC(=O)COc1cccc(-c2nc(Nc3ccc4[nH]ncc4c3)c3ccccc3n2)c1 — IC50 (Solute carrier family 22 member 2 (SLC22A2, Homo sapiens, UniProt O15244); transporter uptake, inhibitor, radiometric; HEK293): > 1 µM
COc1ccc(N(Cc2nc(-c3ccc(F)cc3)cs2)C(=O)CCCCCC(=O)NO)cc1 — IC50 (HDAC7; enzyme activity, inhibitor): > 10 µM
COc1c(Cl)cccc1Nc1c(-c2ccncc2OC[C@@H]2COCCO2)[nH]c2c1C(=O)NCC2 — IC50 (Epithelial discoidin domain-containing receptor 1 (DDR1, Homo sapiens, UniProt Q08345); ligand displacement, TR-FRET): 0.11 µM
c1ccc(-c2occc2-c2ccnc3ccccc23)nc1 — IC50 (CSNK1A1; enzyme activity, inhibitor, ADP detection): > 30 µM
O=C(NS(=O)(=O)c1ccccc1)c1cc2ccccc2n1Cc1ccc(C2CC2)c2ccccc12 — IC50 (SLC22A12; transporter uptake, inhibitor, radiometric): 4.09 µM
Fc1ccc(-c2nn3cccc(F)c3c2-c2ccncc2)cc1 — IC50 (CSNK1A1; enzyme activity, inhibitor, ADP detection): 5.5 µM
CN1CCC(CNc2ccc3ncc(-c4cccc(OC(F)(F)F)c4)n3n2)CC1 — IC50 (Beta-2 adrenergic receptor (ADRB2, Homo sapiens, UniProt P07550); cAMP, antagonist): 8.31 µM
O=C(O)/C=C/c1nccc2c3ccccc3n(Cc3ccc(Br)c4ccccc34)c12 — IC50 (SLC22A12; transporter uptake, inhibitor, radiometric): 3.02 µM
Fc1ccc(-c2nn3cc(C(F)(F)F)ccc3c2-c2ccncc2)cc1 — IC50 (CSNK1A1; enzyme activity, inhibitor, ADP detection): > 15 µM
O=C(NO)c1ccc(Cn2cnc3c(Nc4cccc([N+](=O)[O-])c4)ncnc32)cc1 — IC50 (HDAC7; enzyme activity, inhibitor): 0.117 µM
CC(C)C1=CC2=CC(=O)[C@H]3C(C)(C)CCC[C@]3(C)C2=C(O)C1=O (racemic) — IC50 (Farnesyl pyrophosphate synthase (FDPS, Homo sapiens, UniProt P14324); enzyme activity, inhibitor): 0.12 µM
COc1ccn2nc(-c3ccc(F)cc3)c(-c3ccncc3)c2c1 — IC50 (CSNK1A1; enzyme activity, inhibitor, ADP detection): 2.1 µM
O=CCCCCCCCC(=O)C(F)(F)F — IC50 (PLA2G6; enzyme activity, inhibitor): 41.2 µM
